Experiment: Ratio of drug level in brain to blood in iv dosed mouse
Assay type: ADME, organism-based
Settings: brain/whole blood, read-out: BBR
Outline: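 Brain/blood radioactivity ratio was taken from decay-corrected %ID/g tissue in whole brain and blood. Samples came from male Wister mice (30 g, 7 weeks) given the 11C tracer iv by tail vein (average 20 MBq/400 µL). Mice were sacrificed at 1–60 min after injection, three per time point.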

Structure (SMILES) | Kp
CCOC(=O)C1=C[C@@H](OC(CC)CC)[C@H](N[11C](C)=O)[C@@H](N)C1 | 0.07
CCC(CC)O[C@@H]1C=C(C(=O)O)C[C@H](N)[C@H]1N[11C](C)=O | 0.06

Reference: ChEMBL document CHEMBL1141484, “Radiosyntheses of two positron emission tomography probes: [11C]Oseltamivir and its active metabolite [11C]Ro 64-0802” (Bioorg Med Chem Lett, 2008)
